# Measurements published in ChEMBL document CHEMBL4052819 (2017).
# The source made the active and inactive calls. The rule behind the calls is not given here. Non-standard residues stand in square brackets, D forms with d. Residues, ends and D or L forms follow the SMILES beside them. *: point of attachment. Decanoyl = CCCCCCCCCC(=O)*; Octanoyl = CCCCCCCC(=O)*; Dab = NCC[C@H](N)C(=O)O
# Assays:
# Escherichia coli [1] = assay: Antibacterial activity against Escherichia coli ATCC 25922 in presence of 100% serum measured immediately post compound addition in serum by broth microdilution method; assay type: functional
# Outline: (§1)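 Serum stability: compound added to 100% human serum at final 64 μg/mL, held at 37 °C, sampled at 0, 6, 12 and 24 h. […] Residual activity compared with untreated control.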
# Escherichia coli [2] = assay: Antibacterial activity against Escherichia coli ATCC 25922 after 18 to 20 hrs in presence of 95% serum by broth microdilution method; assay type: functional
# Outline: (§2)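 Same microdilution with human serum as medium: compound 2-fold diluted in 100% serum, mixed 1:1 with 90% serum holding ~1.5 × 10^5 CFU/mL, giving 95% serum and final 0.5–64 μg/mL. MIC read as no visible growth after incubation as for the broth test.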
# Staphylococcus aureus [3] = assay: Antibacterial activity against methicillin-resistant Staphylococcus aureus ATCC 43300 after 18 to 20 hrs by broth microdilution method; assay type: functional
# Outline: (§3)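 Broth microdilution in tryptic soy broth: 2-fold dilutions mixed 1:1 with ~1.5 × 10^5 CFU/mL bacterial suspension in TSB, final 0.5–32 μg/mL, 37 °C for 18–20 h. MIC = lowest concentration with no visible growth. At least three independent experiments, one replicate each.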
# Pseudomonas aeruginosa [4] = assay: Bactericidal activity against Pseudomonas aeruginosa ATCC 27853; assay type: functional; settings: read-out: MBC99.9
# Outline: (§4)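 MBC from MIC plates at end point: 50 μL from each well with no visible growth plated on tryptic soy agar and counted. MBC taken as lowest concentration giving ≥99.9% fall in viable count relative to initial inoculum. Three independent experiments, one replicate each.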
# Klebsiella pneumoniae [5] = assay: Antibacterial activity against Klebsiella pneumoniae ATCC 13883 after 18 to 20 hrs by broth microdilution method; assay type: functional
# Escherichia coli [6] = assay: Antibacterial activity against Escherichia coli ATCC 25922 in presence of 100% serum after 12 hrs by broth microdilution method; assay type: functional; settings: ATCC 25922, 12 h; outline: as §1
# Enterococcus faecium [7] = assay: Antibacterial activity against Enterococcus faecium ATCC 19434 after 18 to 20 hrs by broth microdilution method; assay type: functional
# Outline: (§5)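 Broth microdilution in tryptic soy broth: 2-fold dilutions mixed 1:1 with ~1.5 × 10^5 CFU/mL inoculum, final 0.5–32 μg/mL; 37 °C, 18–20 h. MIC taken as lowest concentration giving no visible growth. At least three independent experiments, one replicate each.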
# Staphylococcus aureus [8] = assay: Bactericidal activity against Staphylococcus aureus ATCC 29213; assay type: functional; settings: read-out: MBC99.9; outline: as §4
# Staphylococcus aureus [9] = assay: Antibacterial activity against Staphylococcus aureus ATCC 29213 after 18 to 20 hrs by broth microdilution method; assay type: functional; outline: as §5
# Escherichia coli [10] = assay: Antibacterial activity against Escherichia coli ATCC 25922 after 18 to 20 hrs by broth microdilution method; assay type: functional; outline: as §5
# Escherichia coli [11] = assay: Antibacterial activity against Escherichia coli ATCC 25922 in presence of 100% serum after 24 hrs by broth microdilution method; assay type: functional; settings: ATCC 25922, 24 h; outline: as §1
# Escherichia coli [12] = assay: Antibacterial activity against Escherichia coli ATCC 25922 in presence of 100% serum after 6 hrs by broth microdilution method; assay type: functional; settings: ATCC 25922, 6 h; outline: as §1
# Escherichia coli [13] = assay: Bactericidal activity against Escherichia coli ATCC 25922; assay type: functional; settings: read-out: MBC99.9; outline: as §4
# Staphylococcus aureus [14] = assay: Bactericidal activity against methicillin-resistant Staphylococcus aureus ATCC 43300; assay type: functional; settings: read-out: MBC99.9
# Outline: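 MBC taken at the end of the MIC test: 50 μL from each well without visible growth plated on tryptic soy agar. MBC = lowest concentration giving ≥99.9% reduction in viable cells relative to the initial inoculum. Three independent experiments, one replicate each.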
# Acinetobacter baumannii [15] = assay: Bactericidal activity against Acinetobacter baumannii ATCC 19606; assay type: functional; settings: ATCC 19606 = CIP 70.34 = JCM 6841, read-out: MBC99.9; outline: as §4
# Staphylococcus aureus [16] = assay: Antibacterial activity against Staphylococcus aureus ATCC 29213 after 18 to 20 hrs in presence of 95% serum by broth microdilution method; assay type: functional; outline: as §2
# Acinetobacter baumannii [17] = assay: Antibacterial activity against Acinetobacter baumannii ATCC 19606 after 18 to 20 hrs by broth microdilution method; assay type: functional; settings: ATCC 19606 = CIP 70.34 = JCM 6841
# Pseudomonas aeruginosa [18] = assay: Antibacterial activity against Pseudomonas aeruginosa ATCC 27853 after 18 to 20 hrs by broth microdilution method; assay type: functional; outline: as §5
# Klebsiella pneumoniae [19] = assay: Bactericidal activity against Klebsiella pneumoniae ATCC 13883; assay type: functional; settings: read-out: MBC99.9; outline: as §4
# Pseudomonas aeruginosa [20] = assay: Bactericidal activity against Pseudomonas aeruginosa ATCC 27853 after 60 mins in presence of LPS; assay type: functional
# Outline: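 P. aeruginosa at ~10^6 CFU/mL in TSB with E. coli O111:B4 LPS (final 10, 25, 50 or 100 μg/mL), then compound at final 16 μg/mL. Incubated 37 °C, 200 rpm, 60 min; survivors counted on TSA. Three independent experiments, one replicate each.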
# Enterococcus faecium [21] = assay: Bactericidal activity against Enterococcus faecium ATCC 19434; assay type: functional; settings: read-out: MBC99.9; outline: as §4
# Escherichia coli [22] = assay: Antibacterial activity against polymyxin-resistant Escherichia coli UAMS-ECPR2 after 18 to 20 hrs by broth microdilution method; assay type: functional; outline: as §3
# Klebsiella pneumoniae [23] = assay: Antibacterial activity against polymyxin-resistant Klebsiella pneumoniae UAMS-KPPR1 after 18 to 20 hrs by broth microdilution method; assay type: functional
# Klebsiella pneumoniae [24] = assay: Antibacterial activity against polymyxin-resistant Klebsiella pneumoniae UAMS-KPPR3 after 18 to 20 hrs by broth microdilution method; assay type: functional
# Escherichia coli [25] = assay: Antibacterial activity against polymyxin-resistant Escherichia coli AR 0494 expressing mcr1 after 18 to 20 hrs by broth microdilution method; assay type: functional; outline: as §3
# Escherichia coli [26] = assay: Antibacterial activity against polymyxin-resistant Escherichia coli UAMS-ECPR1 after 18 to 20 hrs by broth microdilution method; assay type: functional; outline: as §3
# Staphylococcus aureus [27] = assay: Antibiofilm activity against methicillin-resistant Staphylococcus aureus LAC established catheter-associated biofilm model after 72 hrs; assay type: functional
# Staphylococcus aureus [28] = assay: Antibacterial activity against methicillin-resistant Staphylococcus aureus LAC; assay type: functional
# Klebsiella pneumoniae [29] = assay: Potentiation of clarithromycin-mediated antibacterial activity against Klebsiella pneumoniae ATCC 13883 assessed as decrease in clarithromycin MIC at 4 ug/ml by checkerboard method relative to control; assay type: functional
# Klebsiella pneumoniae [30] = assay: Potentiation of rifampicin-mediated antibacterial activity against Klebsiella pneumoniae ATCC 13883 assessed as rifampicin MIC at 2 ug/ml by checkerboard method (reference value: 16 ug/ml); assay type: functional
# Acinetobacter baumannii [31] = assay: Potentiation of rifampicin-mediated antibacterial activity against Acinetobacter baumannii ATCC 19606 assessed as rifampicin MIC at 2 ug/ml by checkerboard method (reference value: 16 ug/ml); assay type: functional; settings: ATCC 19606 = CIP 70.34 = JCM 6841
# Acinetobacter baumannii [32] = assay: Potentiation of rifampicin-mediated antibacterial activity against Acinetobacter baumannii ATCC 19606 assessed as decrease in rifampicin MIC at 4 ug/ml by checkerboard method relative to control; assay type: functional, ATCC 19606 = CIP 70.34 = JCM 6841
# Klebsiella pneumoniae [33] = assay: Potentiation of rifampicin-mediated antibacterial activity against Klebsiella pneumoniae ATCC 13883 assessed as decrease in rifampicin MIC at 2 ug/ml by checkerboard method relative to control; assay type: functional
# Klebsiella pneumoniae [34] = assay: Potentiation of ampicillin-mediated antibacterial activity against Klebsiella pneumoniae ATCC 13883 assessed as decrease in ampicillin MIC at 4 ug/ml by checkerboard method relative to control; assay type: functional
# Klebsiella pneumoniae [35] = assay: Potentiation of vancomycin-mediated antibacterial activity against Klebsiella pneumoniae ATCC 13883 assessed as decrease in vancomycin MIC at 4 ug/ml by checkerboard method relative to control; assay type: functional
# Klebsiella pneumoniae [36] = assay: Potentiation of erythromycin-mediated antibacterial activity against Klebsiella pneumoniae ATCC 13883 assessed as decrease in erythromycin MIC at 4 ug/ml by checkerboard method relative to control; assay type: functional
# Acinetobacter baumannii [37] = assay: Potentiation of vancomycin-mediated antibacterial activity against Acinetobacter baumannii ATCC 19606 assessed as decrease in vancomycin MIC at 4 ug/ml by checkerboard method relative to control; assay type: functional, ATCC 19606 = CIP 70.34 = JCM 6841
# Acinetobacter baumannii [38] = assay: Potentiation of clarithromycin-mediated antibacterial activity against Acinetobacter baumannii ATCC 19606 assessed as decrease in clarithromycin MIC at 4 ug/ml by checkerboard method relative to control; assay type: functional, ATCC 19606 = CIP 70.34 = JCM 6841
# Acinetobacter baumannii [39] = assay: Potentiation of erythromycin-mediated antibacterial activity against Acinetobacter baumannii ATCC 19606 assessed as decrease in erythromycin MIC at 4 ug/ml by checkerboard method relative to control; assay type: functional, ATCC 19606 = CIP 70.34 = JCM 6841
# Acinetobacter baumannii [40] = assay: Potentiation of ampicillin-mediated antibacterial activity against Acinetobacter baumannii ATCC 19606 assessed as decrease in ampicillin MIC at 4 ug/ml by checkerboard method relative to control; assay type: functional, ATCC 19606 = CIP 70.34 = JCM 6841
Compound,MIC (Escherichia coli [1]) [µg/mL],MIC (Escherichia coli [2]) [µg/mL],MIC (Staphylococcus aureus [3]) [µg/mL],MBC (Pseudomonas aeruginosa [4]) [µg/mL],MIC (Klebsiella pneumoniae [5]) [µg/mL],MIC (Escherichia coli [6]) [µg/mL],MIC (Enterococcus faecium [7]) [µg/mL],MBC (Staphylococcus aureus [8]) [µg/mL],MIC (Staphylococcus aureus [9]) [µg/mL],MIC (Escherichia coli [10]) [µg/mL],MIC (Escherichia coli [11]) [µg/mL],MIC (Escherichia coli [12]) [µg/mL],MBC (Escherichia coli [13]) [µg/mL],MBC (Staphylococcus aureus [14]) [µg/mL],MBC (Acinetobacter baumannii [15]) [µg/mL],MIC (Staphylococcus aureus [16]) [µg/mL],MIC (Acinetobacter baumannii [17]) [µg/mL],MIC (Pseudomonas aeruginosa [18]) [µg/mL],MBC (Klebsiella pneumoniae [19]) [µg/mL],Activity (Pseudomonas aeruginosa [20]),other results
CCCCCCCC(=O)N[C@@H](CCN)C(=O)N[C@H](C(=O)N[C@@H](CCN)C(=O)N[C@H](Cc1ccccc1)C(=O)N[C@@H](CC(C)C)C(=O)N[C@@H](CCN)C(=O)N[C@@H](C(=O)N[C@@H](CC(C)C)C(=O)N[C@@H](CO)C(N)=O)C(C)C)[C@@H](C)CC (Octanoyl-[Dab]I[Dab][dF]L[Dab][dV]LS-NH2),8,8,8 to 16,8 to 16,8 to 16,8,16,16,8 to 16,2 to 4,8,8,16,8 to 32,16 to 32,16 to 32,16,2,8 to 16,inactive,MBC (Enterococcus faecium [21]): 16 to 32 µg/mL
POLYMYXIN B,,,,,,,,,,,,,,,,,,,,,MIC (Escherichia coli [22]): 32 µg/mL; MIC (Klebsiella pneumoniae [23]): > 32 µg/mL; MIC (Klebsiella pneumoniae [24]): > 32 µg/mL; MIC (Escherichia coli [25]): 2 to 8 µg/mL; MIC (Escherichia coli [26]): 32 µg/mL
CCCCCCCCCC(=O)N[C@@H](CCN)C(=O)N[C@H](C(=O)N[C@@H](CCN)C(=O)N[C@H](Cc1ccccc1)C(=O)N[C@@H](CC(C)C)C(=O)N[C@@H](CCN)C(=O)N[C@@H](C(=O)N[C@@H](CC(C)C)C(=O)N[C@@H](CO)C(N)=O)C(C)C)[C@@H](C)CC (Decanoyl-[Dab]I[Dab][dF]L[Dab][dV]LS-NH2),,32,2 to 4,2 to 4,2 to 4,,2,4 to 8,2 to 4,2 to 8,,,8,2 to 4,0.5 to 2,16,0.5 to 2,1 to 2,4 to 8,inactive,Activity (Staphylococcus aureus [27]): inactive; Activity (Staphylococcus aureus [28]): Active; MBC (Enterococcus faecium [21]): 2 to 4 µg/mL
CCCCCCCC(=O)N[C@@H](CCN)C(=O)N[C@H](C(=O)N[C@@H](CCN)C(=O)N[C@H](Cc1ccccc1)C(=O)N[C@@H](CC(C)C)C(=O)N[C@@H](CCN)C(=O)N[C@@H](C(=O)N[C@@H](CC(C)C)C(=O)N[C@@H](CCN)C(N)=O)C(C)C)[C@@H](C)CC (Octanoyl-[Dab]I[Dab][dF]L[Dab][dV]L[Dab]-NH2),1 to 2,2 to 4,32,16,> 32,1 to 2,32,,> 32,4 to 16,2,2,,,,16,≥ 32,2 to 4,,inactive,fold change (FC) (Klebsiella pneumoniae [29]): 2048; MIC (Klebsiella pneumoniae [30]): 0.0019 to 0.0039 µg/mL; MIC (Acinetobacter baumannii [31]): 0.0019 µg/mL; fold change (FC) (Acinetobacter baumannii [32]): 8192; fold change (FC) (Klebsiella pneumoniae [33]): >=8192; fold change (FC) (Klebsiella pneumoniae [34]): 1; fold change (FC) (Klebsiella pneumoniae [35]): 2; fold change (FC) (Klebsiella pneumoniae [36]): 512; fold change (FC) (Acinetobacter baumannii [37]): 64 - 128; fold change (FC) (Acinetobacter baumannii [38]): 4096 - 8192; fold change (FC) (Acinetobacter baumannii [39]): 128 - 256; fold change (FC) (Acinetobacter baumannii [40]): 16 - 32
